Hits are enriched below; roughly 0.58% of the tested compounds scored in any of these assays.
TRPN1 ag: zebrafish TRPN1 (NompC) channel agonism. AID 1424. actives 0.18% (n = 220,000). HEK293 zebrafish TRPN1-YFP, Fluo-8 calcium fluorescence; 100% = response to 87 µM carbachol. activation, % at 3 µM;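 active = activation above its plate's cutoff, the mean activation of test wells on that plate plus 3 SD, cut at about 19% in these data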
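Assay system: Zebrafish TRPN1-YFP in HEK293 cells | Incubation: Dye loading 1 h at 37 °C, then 30 min room temperature | Measured by: Kinetic Fluo-8 fluorescence, ex 470-495, em 515-575 nm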
OXTR potentiate: potentiates the human oxytocin receptor response. P30559. CHO-OTR cells, Fluo-8 calcium fluorescence, potentiator mode; 0% = oxytocin EC15, 100% = EC100. activation, % at 3 µM. actives 0.061% (n = 320,000);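 active = activation above that plate's cutoff, the mean activation of tested compounds plus 3 SD, cut at about 6.6% in these data, passing the limit was not always enough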
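test system = CHO-OTR cells, human receptor | compound = single-point 3.0 µM | schedule = 6 min compound pre-incubation at room temperature, 100 s kinetic read | signal = Fluo-8 no-wash calcium dye fluorescence, excitation 470-495 nm, emission 515-575 nm | repeats = single well per compound, singlicate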
OXTR ag: activates the human oxytocin receptor. AID 2435. activation, % at 3 µM. CHO-OTR cells, Fluo-8 calcium fluorescence; normalized: DMSO 0%, oxytocin 100%. actives 0.32% (n = 320,000);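 active = activation above the mean of all tested compounds plus 3 SD, cutoff set per screening run, cut at about 20% in these data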;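 also: peak over basal fluorescence ratio from a 100 s FLIPR kinetic read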
V1aR counter: counter-screen for oxytocin receptor agonists: human V1a receptor agonists; P37288; CHO-V1R cells, Fluo-8 calcium fluorescence, agonist mode; 0% DMSO, 100% 3 nM vasopressin; activation, % at 3 µM; actives 0.25% (n = 320,000); AID 2797;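 active = activation above the mean activation of all tested compounds plus 3 SD, per screening run, cut at about 20% in these data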;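 also: signal is peak over basal fluorescence ratio across a 100 second FLIPR read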
Target sequence (P37288 whole entry, looked up): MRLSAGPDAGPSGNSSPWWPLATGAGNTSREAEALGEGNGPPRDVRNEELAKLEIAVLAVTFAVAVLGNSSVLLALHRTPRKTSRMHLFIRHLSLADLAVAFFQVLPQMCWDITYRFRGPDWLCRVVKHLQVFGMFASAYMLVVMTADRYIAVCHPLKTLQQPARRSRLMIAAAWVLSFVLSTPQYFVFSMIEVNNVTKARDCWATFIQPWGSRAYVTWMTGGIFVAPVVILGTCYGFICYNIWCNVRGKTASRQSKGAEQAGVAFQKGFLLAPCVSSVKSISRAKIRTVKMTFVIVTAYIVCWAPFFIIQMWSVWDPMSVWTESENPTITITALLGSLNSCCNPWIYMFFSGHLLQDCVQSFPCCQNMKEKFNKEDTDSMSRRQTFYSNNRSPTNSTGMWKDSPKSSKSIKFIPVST
TRPML3 ag: activates the human TRPML3 channel; Q8TDD5; HEK293 TRPML3-YFP, Fluo-8 calcium fluorescence; 100% = the carbachol control signal; activation, % at 3 µM; actives 0.29% (n = 220,000); AID 1448;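 active = activation above its plate's cutoff, the mean activation of the plate's test wells plus 3 SD, cut at about 12% in these data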
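Material: HEK293 cells stably carrying human TRPML3-YFP; compound dosing: single dose, 3 µM final nominal compound, 0.3% DMSO final; incubation: 1-h 37 °C dye load, 5-s basal, 120-s post-compound reads; technique: Fluo-8 intracellular calcium fluorescence, excitation 470-495 nm, emission 515-575 nm; read-out basis: percent activation from peak-to-basal fluorescence ratio, scaled between DMSO and carbachol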
V1aR agonist cf: confirmation of human vasopressin V1a receptor agonists | activation, % at 3 µM | AID 434964 | shares compounds with V1aR counter | CHO-V1R cells, Fluo-8 calcium fluorescence, agonist | actives 20% (n = 180);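 active = average activation exceeds primary screen hit cutoff, cut at about 21% in these data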;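 also: peak over basal fluorescence ratio during a 100 s FLIPR read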
OXTR ag counter: counter-screen for V1a receptor agonists: oxytocin receptor agonists; activation, % at 3 µM; CHO-OTR cells, Fluo-8 calcium fluorescence, agonist; actives 10% (n = 180); shares compounds with V1aR counter;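 active = mean activation over three repeats above the cutoff from the earlier oxytocin receptor agonist screen, cut at about 20% in these data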;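 also: peak over minimum fluorescence ratio within a 100 second FLIPR read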
A number is an active result; n = inactive; x = no result given; ! = a repeat was not active.

SMILES	TRPN1 ag	OXTR potentiate	OXTR ag	V1aR counter	TRPML3 ag	V1aR agonist cf	OXTR ag counter
O=C(NCCc1ccc(O)c(O)c1)C1COc2ccccc2O1 (stereo not drawn)	x	n	n	n	x	x	x
O=S1(=O)[C@H]2C[C@@H]3CC[C@]2(CN1Cc1cccc(F)c1)O3	x	n	n	n	x	x	x
CCCC(=O)Nc1cc(S(=O)(=O)N2CCCCC2)ccc1N1CCOCC1	x	n	n	n	x	x	x
COC(=O)c1ccccc1NC(=O)C(C)n1nc(C)c2c(C)n(-c3ccccc3)nc2c1=O (stereo not drawn)	x	n	n	23	x	n	n
Cc1ccc(CNC(=O)c2cnccn2)cc1	n	n	n	n	n	x	x
CCCn1c(SCC(=O)Nc2cccc(F)c2)nc(O)cc1=O	x	n	n	26	x	n	n
COc1ccc(/C=C2/C(=O)C(C)(C(C)C)CCC2C)cc1 (stereo not drawn)	x	n	n	20	x	n	n
O=C(Nc1nnc(-c2ccc3c(c2)CCCC3)o1)c1ccccc1	n	n	n	34	n	n	n
COc1cccc(C(=O)Oc2cc(N)n(S(=O)(=O)c3ccc(C)cc3)n2)c1OC	n	n	n	28	n	n	n
CC(=O)Nc1ccc(N2CCN(c3ccc(C(F)(F)F)cn3)CC2)nc1	n	n	n	25	n	n	n
O=C(COc1ccccc1[N+](=O)[O-])N/N=C/c1ccc(O)c([N+](=O)[O-])c1	n	n	n	67	n	n	n
COc1ccc(/C=C2/SC(=O)NC2=O)cc1	n	n	n	n	n	x	x
CC[N+]1=C(C)C(C)(C)c2cc(C)ccc21	n	n	n	23	n	n	n
NC(=O)c1cc(NC(=O)c2ccc(NS(=O)(=O)c3cccs3)cc2)cc(C(N)=O)c1	n	n	n	n	n	x	x
CCN(CC)c1ccc2cc(-c3nnc(-c4ccc(Br)cc4)o3)c(=O)oc2c1	n	x	x	x	n	x	x
O=C(NCc1ccc2c(c1)OCO2)C1CCN(c2nccc(C(F)(F)F)n2)CC1	n	n	n	n	n	x	x
Cc1ccc(C)c(C(C)NC(=S)NCc2ccc(F)cc2)c1 (stereo not drawn)	x	n	n	24	x	n	n
Oc1ccc(Cl)cc1C=Nc1ccc2c3c(cccc13)CC2	n	n	n	51	n	n	n
CC(CCc1ccccc1)NCc1cccc2ccccc12 (stereo not drawn)	x	n	n	n	x	x	x
COc1cc(C)nc(N(Cc2ccccc2)S(=O)(=O)c2ccccc2)n1	n	n	n	n	n	x	x
COc1cc(OC)c(/C=C2\SC(=O)N(CC(=O)Nc3ccccc3F)C2=O)c(OC)c1	x	n	n	n	x	x	x
CS(=O)(=O)Nc1ccc(C(=O)NCc2ccccn2)cc1	n	n	n	n	n	x	x
Cc1cccc(OCCNc2cc(N3CCN(C)CC3)ccc2[N+](=O)[O-])c1	n	n	n	n	n	x	x
COc1cc(/C=C2\SC(=O)N(CC(=O)Nc3ccccc3F)C2=O)cc(Cl)c1O	x	n	n	22	x	67	60
CCC1CCCCN1CCCNC(=O)c1ccc(N2CCOCC2)c(NS(=O)(=O)c2ccc(OC)cc2)c1 (stereo not drawn)	n	n	n	21	n	n	n
SMILES	TRPN1 ag	OXTR potentiate	OXTR ag	V1aR counter	TRPML3 ag	V1aR agonist cf	OXTR ag counter
N#CCCN(CCC#N)C(=O)C1c2ccccc2Oc2ccccc21	x	n	n	26	x	n	n
C[C@H](CO)N1C[C@H](C)[C@@H](CN(C)Cc2ccc(-c3ccccc3)cc2)Oc2c(NS(=O)(=O)c3cn(C)cn3)cccc2C1=O	x	n	n	77	x	n	n
CCOC(=O)c1nc(C)n(-c2ccc([N+](=O)[O-])cc2)n1	n	n	n	n	n	x	x
CCOC(=O)Nc1ccc(C(=O)c2ccncc2)cc1	x	n	n	20	x	n	n
Cc1cccc(NC(=S)NNC(=O)c2ccco2)c1	n	n	n	23	n	n	n
C[N+](C)=C1SCC(C)(/C=N/O)S1 (stereo not drawn)	n	n	n	n	n	x	x
COc1ccc(NC(=O)CSc2nc3nc(C)cc(C)c3c(=O)[nH]2)cc1	x	n	n	23	x	n	n
C=CCOc1c(CNc2nccs2)cccc1OCC	n	n	n	n	n	x	x
COc1ccc(C2SCCN2C(=S)Nc2ccc(Cl)cc2)cc1 (stereo not drawn)	n	n	n	n	n	x	x
CCOC(=O)Cn1c(=NC(=O)CSC(C)=O)sc2cc(OC)ccc21	n	n	n	n	n	x	x
CCOC(=O)NC(NCc1ccccc1Cl)(C(F)(F)F)C(F)(F)F	n	n	n	n	n	x	x
CCn1c(SCC(=O)Nc2ccccc2Br)nnc1-c1cnccn1	x	n	n	n	x	x	x
Cc1ccc(CC(=O)NCCc2ccc(S(N)(=O)=O)cc2)cc1	x	n	n	n	x	x	x
Cc1ccc(N(C(=O)c2snc(C(N)=O)c2N)C(C(=O)NCCC(C)C)c2ccco2)cc1 (stereo not drawn)	n	n	n	n	n	x	x
CCOc1cc(/C=C2\CCCc3c2nc2ccccc2c3C(=O)O)ccc1OC	x	n	n	60	x	n	n
CC(=O)Nc1ccc(N=Cc2c(O)c(C(=O)Nc3ccccc3)cc3ccccc23)cc1	n	n	n	38	n	193	169
CNc1c(NS(=O)(=O)c2ccc(OC)c(Cl)c2)c(=O)oc2ccccc12	x	n	n	n	x	x	x
CSc1nnc(N2C(=O)C(O)=C(C(=O)c3ccco3)C2c2ccc(F)cc2)s1 (stereo not drawn)	x	n	n	33	x	n	n
COc1ccc(C(=O)O)cc1S(=O)(=O)N(CCc1ccccc1)Cc1ccccc1	n	n	n	25	n	n	n
CCSc1nnc(N2C(=O)C(O)=C(C(=O)c3ccco3)C2c2cccc(OC)c2)s1 (stereo not drawn)	x	n	n	31	x	n	n
CCOC(=O)c1c(NC(=O)CC)sc2c1CCN(Cc1ccccc1)C2	x	n	n	22	x	n	n
CCCCCCCCCCOC(=O)Cn1c(COc2ccc(OC)cc2)[n+](C)c2ccccc21	x	n	22!	30	x	n	n
Nc1nnc(CC(=O)N/N=C/c2ccccc2OCc2ccccc2F)s1	n	n	n	n	n	x	x
CSc1nnc(N2C(=O)C(O)=C(C(=O)c3ccco3)C2c2cccc(Cl)c2)s1 (stereo not drawn)	x	n	n	45	x	n	n
Cc1ccc(C(=O)NC(=S)N2CCN(C(=O)OC(C)(C)C)CC2)cc1Br	n	n	n	n	n	x	x
Cc1cccn2c(CNCC3(c4ccccc4)CCCC3)c(C(=O)N3CCOCC3)nc12	n	n	n	n	n	x	x
COc1ccccc1N1C(=O)c2cccc3c(N(C)CCO)ccc(c23)C1=O	x	n	n	31	x	n	n
